Laboratory results reported in ChEMBL document CHEMBL3046721, “3-(Arylthiomethyl)isoxazole-4,5-dicarboxamides: chemoselective nucleophilic chemistry and insecticidal activity” (2009).
Calls of active or inactive are those of the source.

What was measured:
Spodoptera exigua [1] = assay: Insecticidal activity against larvae of Spodoptera exigua fed with artificial diet containing compound assessed as mortality after 6 days by high-throughput screening assay; type: functional; set-up: concentration or dose not given beside the values
Summary of the method: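 Artificial diet (100 μl/well, 96-well) pretreated with 12 μg compound in 30 μl DMSO-acetone-water (2:1:7), dried several hours, then seeded with eggs. Plates covered, kept in dark at 29°C, mortality recorded 6 days post-treatment. Six replicates per treatment.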

Aedes aegypti = assay: Insecticidal activity against larvae of Aedes aegypti assessed as mortality after 3 days by high-throughput screening assay; type: functional, organism-based
Summary of the method: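 One-day-old larvae placed in 96-well plates pre-treated with 6 μg/well, applied in 15 μl DMSO-acetone-water (1:1:8) and dried. Plates lidded, held at room temperature, mortality graded 3 days post-treatment. Six replicates per treatment.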

Helicoverpa zea = assay: Insecticidal activity against second-instar larval stage of Helicoverpa zea (corn earworm) fed with artificial diet containing compound assessed as mortality after 5 days by diet-based secondary assay; type: functional, organism-based
Summary of the method: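 Follow-up for primary-screen hits (>67% mortality): 128-well diet trays, 1 mL diet containing selected dosages, second-instar larvae. Wells covered with clear plastic, eight wells per treatment, percent mortality averaged over eight wells at 5 days. Approximate LC50 estimated by probit analysis.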

Spodoptera exigua [2] = assay: Insecticidal activity against second-instar larval stage of Spodoptera exigua fed with artificial diet containing compound assessed as mortality at 50 ug/cm2 after 5 days by diet-based secondary assay; type: functional; conditions: 120 h
Summary of the method: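 Second-instar larvae on 128-well trays with 1 mL diet dosed at 50 μg/cm2, eight wells per treatment under clear plastic. Percent mortality averaged over the eight wells, scored 5 days after assay start; tested only on primary-screen hits (>67% mortality).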

Row | SMILES | mortality (Spodoptera exigua [1]) [%] | mortality (Aedes aegypti) | mortality (Helicoverpa zea) | mortality at 50 µg/cm2 (Spodoptera exigua [2]) [%]
1 | C=CCNC(=O)c1onc(CSc2ccc(Cl)cc2)c1C(=O)NCC=C | 17 | inactive |  | 
2 | CCCCNC(=O)c1c(CS(=O)(=O)c2ccc(Cl)cc2)noc1C(=O)NCc1ccccc1 | 83 | inactive | inactive | 0
3 | C=CCNC(=O)c1c(CS(=O)(=O)c2ccccc2)noc1C(=O)NCc1ccccc1 | 100 | inactive | inactive | 0
4 | CCCCNC(=O)c1c(CSc2ccc(Cl)cc2)noc1C(=O)NCc1ccccc1 | 83 | inactive | inactive | 0
5 | CCCNC(=O)c1onc(CSc2ccccn2)c1C(=O)NCCC | 50 | inactive |  | 
6 | CCCCNC(=O)c1onc(CSc2ccc(F)cc2)c1C(=O)NCCCC | 50 | inactive |  | 
7 | C=CCNC(=O)c1onc(CSc2cc(C)cc(C)c2)c1C(=O)NCC=C | 17 | inactive |  | 
8 | CCCNC(=O)c1c(CS(=O)(=O)c2ccc(Cl)cc2)noc1C(=O)NCc1ccccc1 | 100 | inactive | inactive | 0
9 | C=CCNC(=O)c1onc(CSc2ccncc2)c1C(=O)NCC=C | 17 | inactive |  | 
10 | O=C(NCc1ccccc1)c1onc(CSc2ccc(Cl)cc2)c1C(=O)NCc1ccccc1 | 67 | inactive |  | 0
11 | O=C(NCc1ccccc1)c1onc(CSc2ccccn2)c1C(=O)NCc1ccccc1 | 67 | inactive |  | 0
12 | COCCNC(=O)c1onc(CSc2ccc(F)cc2)c1C(=O)NCCOC | 67 | inactive |  | 0
13 | CCCCNC(=O)c1onc(CSc2ccncc2)c1C(=O)NCCCC | 67 | inactive |  | 0
14 | CC(C)NC(=O)c1onc(CSc2ccc(F)cc2)c1C(=O)NC(C)C | 50 | inactive |  | 
15 | CCCNC(=O)c1onc(CSc2cc(C)cc(C)c2)c1C(=O)NCCC | 50 | inactive |  | 
16 | C=CCNC(=O)c1onc(CSc2ccccn2)c1C(=O)NCC=C | 17 | inactive |  | 
17 | CC(C)CCNC(=O)c1c(CSc2ccc(Cl)cc2)noc1C(=O)NCc1ccccc1 | 67 | inactive |  | 0
18 | CC(C)CCNC(=O)c1onc(CSc2ccccn2)c1C(=O)NCCC(C)C |  | inactive |  | 
19 | CCCCNC(=O)c1onc(CSc2ccccc2)c1C(=O)NCCCC |  | inactive |  | 
20 | CCCNC(=O)c1onc(CSc2cccc(OC)c2)c1C(=O)NCCC | 50 | inactive |  | 
21 | O=C(NCc1ccccc1)c1onc(CSc2ccccc2)c1C(=O)NCc1ccccc1 | 67 | inactive |  | 
22 | CCCNC(=O)c1onc(CSc2ccc(Cl)cc2)c1C(=O)NCCC | 50 | inactive |  | 
23 | CC(C)NC(=O)c1onc(CSc2ccccc2)c1C(=O)NC(C)C | 67 | inactive |  | 0
24 | CC(C)NC(=O)c1onc(CSc2ccccn2)c1C(=O)NC(C)C | 50 | inactive |  | 
25 | C=CCNC(=O)c1c(CSc2ccccc2)noc1C(=O)NCc1ccccc1 | 0 | inactive |  | 
26 | Cc1cc(C)cc(SCc2noc(C(=O)NCCC(C)C)c2C(=O)NCCC(C)C)c1 |  | inactive |  | 
27 | CCCNC(=O)c1onc(CSc2ccccc2)c1C(=O)NCCC | 50 | inactive |  | 

Row | SMILES | mortality (Spodoptera exigua [1]) [%] | mortality (Aedes aegypti) | mortality (Helicoverpa zea) | mortality at 50 µg/cm2 (Spodoptera exigua [2]) [%]
28 | C=CCNC(=O)c1onc(CSc2cccc(OC)c2)c1C(=O)NCC=C | 67 | inactive |  | 0
29 | COc1cccc(SCc2noc(C(=O)NCc3ccccc3)c2C(=O)NCc2ccccc2)c1 | 50 | inactive |  | 
30 | CCCCNC(=O)c1onc(CSc2cccc(OC)c2)c1C(=O)NCCCC |  | inactive |  | 
31 | CC(C)CCNC(=O)c1onc(CSc2ccncc2)c1C(=O)NCCC(C)C | 83 | inactive |  | 0
32 | COCCNC(=O)c1c(CS(=O)(=O)c2ccccc2)noc1C(=O)NCc1ccccc1 | 100 | inactive | inactive | 
33 | COc1cccc(SCc2noc(C(=O)NCCC(C)C)c2C(=O)NCCC(C)C)c1 |  | inactive |  | 
34 | CC(C)CCNC(=O)c1onc(CSc2ccccc2)c1C(=O)NCCC(C)C | 33 | inactive |  | 
35 | CCCNC(=O)c1onc(CSc2ccncc2)c1C(=O)NCCC | 33 | inactive |  | 
36 | COCCNC(=O)c1onc(CSc2cccc(OC)c2)c1C(=O)NCCOC | 67 | inactive |  | 0
37 | COCCNC(=O)c1onc(CSc2cc(C)cc(C)c2)c1C(=O)NCCOC |  | inactive |  | 
38 | COCCNC(=O)c1c(CSc2ccc(Cl)cc2)noc1C(=O)NCc1ccccc1 | 17 | inactive |  | 
39 | CCCCNC(=O)c1onc(CSc2ccccn2)c1C(=O)NCCCC |  | inactive |  | 
40 | Cc1cc(C)cc(SCc2noc(C(=O)NC(C)C)c2C(=O)NC(C)C)c1 |  | inactive |  | 
41 | COCCNC(=O)c1onc(CSc2ccccn2)c1C(=O)NCCOC | 17 | inactive |  | 
42 | COCCNC(=O)c1onc(CSc2ccncc2)c1C(=O)NCCOC | 50 | inactive |  | 
43 | CC(C)CCNC(=O)c1c(CSc2ccccc2)noc1C(=O)NCc1ccccc1 | 67 | inactive |  | 0
44 | CCCCNC(=O)c1onc(CSc2cc(C)cc(C)c2)c1C(=O)NCCCC |  | inactive |  | 
45 | C=CCNC(=O)c1onc(CSc2ccccc2)c1C(=O)NCC=C | 33 | inactive |  | 
46 | C=CCNC(=O)c1onc(CSc2ccc(F)cc2)c1C(=O)NCC=C | 67 | inactive |  | 0
47 | CCCCNC(=O)c1onc(CSc2ccc(Cl)cc2)c1C(=O)NCCCC | 33 | inactive |  | 
48 | COCCNC(=O)c1c(CSc2ccccc2)noc1C(=O)NCc1ccccc1 | 17 | inactive |  | 
49 | CCCNC(=O)c1onc(CSc2ccc(F)cc2)c1C(=O)NCCC | 33 | inactive |  | 
50 | O=C(NCc1ccccc1)c1onc(CSc2ccc(F)cc2)c1C(=O)NCc1ccccc1 | 67 | inactive |  | 0
51 | CC(C)NC(=O)c1c(CS(=O)(=O)c2ccc(Cl)cc2)noc1C(=O)NCc1ccccc1 |  | inactive |  | 
52 | CCCCNC(=O)c1c(CS(=O)(=O)c2ccccc2)noc1C(=O)NCc1ccccc1 | 67 | inactive |  | 0
53 | O=C(NCc1ccccc1)c1onc(CSc2ccncc2)c1C(=O)NCc1ccccc1 |  | inactive |  | 
